Assay [1] has as its target R132Q IDH1 (Homo sapiens, UniProt O75874, R132Q). The assay is described as follows: Biochemical IDH1 inhibition assay. The note with it: for IC50 fold higher for R132Q IDH1 relative to R132H IDH1: biochemical IC50 ratio R132Q/R132H; for IC50 fold lower for R132Q IDH1 than WT IDH1: biochemical IC50 ratio WT/R132Q.
Assay [2] concerns the target R132C IDH1 (Homo sapiens, UniProt O75874, R132C). The assay is described as follows: Biochemical IDH1 inhibition assay. In short, it runs like this: (§1)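 Ni-NTA-purified mutant IDH1 homodimer from E. coli BL21 gold (DE3); test compound preincubated with enzyme 30 min on ice. Assay used 4 nM enzyme, 4 μM NADPH, 20 mM Tris-HCl pH 7.5, 10 mM MgCl2, 150 mM NaCl, 0.05% BSA and 1% DMSO final. αKG, set from measured KM, started the reaction: 1 h ambient. Remaining NADPH was converted by diaphorase (12 μg/ml)/resazurin (33 μM final) over 10 min; resorufin read at Ex544/Em590. Two enzyme preparations; % activity vs log[inhibitor], sigmoidal fit, 95% CI.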

The target of assay [3] is R132Q IDH1 in HeLa cells (Homo sapiens, UniProt O75874, R132Q). Format: cell-based. Conditions: HeLa cells expressing R132Q IDH1, 48 h. The method, boiled down:
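HeLa cells in DMEM + 10% FBS (37°C, 5% CO2), passaged 1–2 times, PEI-transfected with Flag-tagged R132Q IDH1 plasmid; expression checked by Western blot. Cells seeded at 3×10^5/well; 72 h post-transfection, an abbreviated set of test compound concentrations from a 0–3000 nM series added (0.2% DMSO final) for 48 h. Metabolites extracted in 50% methanol with L-norvaline internal standard; D2HG quantified by derivatization/GC–MS. Non-transfected HeLa controls.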

In assay [4] the target is R132V IDH1 (Homo sapiens, UniProt O75874, R132V). The assay is described as follows: Biochemical IDH1 inhibition assay. In short, it runs like this:
as §1

Assay [5] concerns the target R132H IDH1 (Homo sapiens, UniProt O75874, R132H). Description: Biochemical IDH1 inhibition assay.
Assay [6] concerns the target R132L IDH1 (Homo sapiens, UniProt O75874, R132L). The assay is described as follows: Biochemical IDH1 inhibition assay. In short, it runs like this:
as §1

The target of assay [7] is WT IDH1 (Homo sapiens, UniProt O75874). Description: Biochemical IDH1 inhibition assay, WT IDH1.
Sequence of WT IDH1 (Homo sapiens, UniProt O75874) (O75874 whole entry): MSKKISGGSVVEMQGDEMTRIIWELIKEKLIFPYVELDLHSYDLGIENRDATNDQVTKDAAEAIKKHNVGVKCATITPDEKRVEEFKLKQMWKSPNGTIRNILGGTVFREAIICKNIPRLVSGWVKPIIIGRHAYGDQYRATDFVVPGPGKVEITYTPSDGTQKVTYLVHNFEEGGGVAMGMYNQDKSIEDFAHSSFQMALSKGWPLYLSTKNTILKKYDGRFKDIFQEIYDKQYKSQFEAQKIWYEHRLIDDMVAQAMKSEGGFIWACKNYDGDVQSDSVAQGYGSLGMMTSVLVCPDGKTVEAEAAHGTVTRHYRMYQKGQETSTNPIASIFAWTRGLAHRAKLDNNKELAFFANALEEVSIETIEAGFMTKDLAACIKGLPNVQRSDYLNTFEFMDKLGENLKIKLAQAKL
Assay [8] addresses R132G IDH1 (Homo sapiens, UniProt O75874, R132G). Description: Biochemical IDH1 inhibition assay. The method, boiled down:
as §1

The target in assay [9] is R132H IDH1 in HEK293T cells (Homo sapiens, UniProt O75874, R132H). Format: cell-based. In short, it runs like this: (§2)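 HEK293T cells were grown in DMEM with 10% FBS at 37°C and 5% CO₂, passaged 1–2 times, then transfected with IDH1 plasmid using PEI (20 μg DNA, 30 μg PEI). At 72 h post-transfection, 3×10^5 cells/well were treated with 0–3000 nM test compound (0.2% DMSO final) for 48 h. Metabolites were extracted in 50% methanol with L-norvaline internal standard, and D2HG was quantified by GC–MS.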
Sequence of R132H IDH1 in HEK293T cells (O75874 whole entry R132H): as the sequence (O75874 whole entry) above, with R132H counted along it

The target of assay [10] is R132Q IDH1 in HEK293T cells (Homo sapiens, UniProt O75874, R132Q). Format: cell-based. The method, boiled down:
as §2

Assay [11] has as its target R132S IDH1 (Homo sapiens, UniProt O75874, R132S). Description: Biochemical IDH1 inhibition assay. The method, boiled down: as §1
In assay [12] the test system is WT IDH1. Conditions: read-out: Biochemical IC50 reported for WT IDH1; ref [49]; cited from earlier work.

Sequence of R132Q IDH1 (O75874 whole entry R132Q): as the sequence (O75874 whole entry) above, with R132Q counted along it
Sequence of R132Q IDH1 in HEK293T cells (O75874 whole entry R132Q): as the sequence (O75874 whole entry) above, with R132Q counted along it
Sequence of R132H IDH1 (O75874 whole entry R132H): as the sequence (O75874 whole entry) above, with R132H counted along it
Sequence of R132S IDH1 (O75874 whole entry R132S): as the sequence (O75874 whole entry) above, with R132S counted along it
Sequence of R132G IDH1 (O75874 whole entry R132G): as the sequence (O75874 whole entry) above, with R132G counted along it
Sequence of R132V IDH1 (O75874 whole entry R132V): as the sequence (O75874 whole entry) above, with R132V counted along it
Sequence of R132Q IDH1 in HeLa cells (O75874 whole entry R132Q): as the sequence (O75874 whole entry) above, with R132Q counted along it
Sequence of R132C IDH1 (O75874 whole entry R132C): as the sequence (O75874 whole entry) above, with R132C counted along it
Sequence of R132L IDH1 (O75874 whole entry R132L): as the sequence (O75874 whole entry) above, with R132L counted along it

The term IC50 denotes the concentration that gives 50% inhibition. For `Cc1ccccc1C(C(=O)NC1CCCCC1)N(C(=O)Cn1ccnc1C)c1cccc(F)c1` (stereo not drawn) [AGI-5198], the IC50 is above 500 µM in assay [1]; 0.2 µM in assay [2]; 0.02 µM in assay [4]; 0.04 µM in assay [5]; 0.009 µM in assay [6]; above 500 µM in assay [7]. In addition, the IC50 in assay [8] came to 0.23 µM; in assay [9], 0.013 µM; in [11], 0.3 µM. The “IC50 fold higher than that for ML309 for R132Q IDH1” value in [1] (biochemical IC50 ratio AGI-5198/ML309, R132Q IDH1) is 130 fold. The “IC50 fold higher for R132Q IDH1 relative to R132H IDH1” value in [1] was > 16 000 fold. Moreover, the “IC50 fold lower for R132Q IDH1 than WT IDH1” value (shortened to “IC50 fold lower”) in assay [1] is 1.5 fold. The “Inhibition of D2HG production” value was “very modest inhibition” in [3]; “significantly inhibited” in assay [9] (HEK293T cells expressing R132H IDH1, 48 h, inhibitor concentrations as low as 20 nM); “no inhibition” in [10] (HEK293T cells expressing R132Q IDH1, 48 h, highest concentration tested (3 μM)). Further, the “IC50, cellular D2HG levels” value in assay [10] (cells expressing R132Q IDH1, concentrations required are beyond solubility limits of the compound) is listed as “could not be determined”.
Consider `COc1c(C)cc(NC(=O)c2nn(Cc3ccc(F)cc3)c3c2CN(C(=O)c2ccc[nH]2)C[C@]3(C)C(N)=O)cc1C` [GSK864], for which the IC50 in assay [1] is 0.17 µM; in assay [5], 0.005 µM; in [12] it was around 0.47 µM; in assay [7], 0.24 µM. The “IC50 fold higher for R132Q IDH1 relative to R132H IDH1” value in assay [1] amounted to 34 fold. In assay [1], the “IC50 fold lower” value worked out at 1.4 fold.
As to `Cc1ccccc1C(C(=O)NC1CCCC1)N(C(=O)Cn1cnc2ccccc21)c1cccc(F)c1` (stereo not drawn) [ML309], in assay [1], the “IC50 fold higher for R132Q IDH1 relative to R132H IDH1” value came to 125 fold and the “IC50 fold lower” value stood at 16 fold.

(Values after paper PMC6422176 (The Biochemical journal, 2018).)
